Measurements pooled from the literature.
Lines come from different studies, so protocols differ.
Effect on: enzyme activity
Mode: inhibitor
rep main protease: Replicase polyprotein 1ab, main protease (rep, Severe acute respiratory syndrome coronavirus 2, UniProt P0DTD1)
rep papain-like protease: Replicase polyprotein 1ab, papain-like protease (rep, Severe acute respiratory syndrome coronavirus 2, UniProt P0DTD1)

| SMILES | target | assay | setting | inhibition |
| --- | --- | --- | --- | --- |
| Cn1c(C(=O)Nc2ccc3c(c2)OCCO3)cc2c(=O)n3ccccc3nc21 | rep main protease |  | 100 µM | 71% |
| COc1cc(C[C@@H](C)[C@@H](C)Cc2ccc(O)c(OC)c2)ccc1O | rep papain-like protease | FRET | 8 µM | 56.4% |
| COc1cc([C@H]2OC[C@H]3[C@@H]2CO[C@H]3c2ccc(OC)c(OC)c2)ccc1O | rep papain-like protease |  | 50 µM | 8.5% |
| COc1ccc2nc(Cl)c(/C=N/c3ccc(-c4nc5ccccc5[nH]4)cc3)cc2c1 | rep papain-like protease |  | 10 µM | 2.1% |
| O=C(Oc1cncc(Cl)c1)c1cc2cc(Cl)ccc2[nH]1 | rep main protease | fluorescence | 10 µM, pH 7.2 | 100% |
| Cn1c(C(=O)Nc2ccc(Cl)cc2)cc2c(=O)n3ccccc3nc21 | rep main protease |  | 100 µM | 33% |
| C[C@@H]1O[C@@H](O[C@@H]2[C@@H](O)[C@H](OCCc3ccc(O)c(O)c3)O[C@H](CO)[C@H]2OC(=O)/C=C/c2ccc(O)c(O)c2)[C@H](O)[C@H](O)[C@H]1O | rep papain-like protease |  | 50 µM | 15.6% |
| N#CC(c1ccc2c(c1)OCO2)N(Cc1ccccc1)C(=O)c1sc2ccccc2c1Cl (centres unmarked) | rep main protease |  | 20 µM | 8.09% |
| COC(=O)C1=CO[C@@H](O[C@@H]2O[C@H](CO)[C@@H](O)[C@H](O)[C@H]2O)[C@@H]2[C@@H](C)[C@@H](O)C[C@H]12 | rep main protease |  | 100 µM | 10.6% |
| O=C(O)[C@]1(O)C[C@@H](O)[C@@H](O)[C@H](O)C1 | rep main protease | FRET | 10 µM, 10 min | < 25% |
| Cc1cc(O)c2c(c1)C(=O)C=CC2=O | rep main protease |  | 10 µM | 103% |
| Clc1nc2ccccc2cc1/C=N\c1ccc(Br)nc1 | rep papain-like protease |  | 100 µM | 6.2% |
| COc1ccc(OC)c2c1C(=O)C=CC2=O | rep main protease |  | 1 µM | 75.1% |
| Clc1nc2ccccc2cc1/C=N\c1ccc(-c2nc3ccccc3[nH]2)cc1 | rep papain-like protease |  | 10 µM | 3.9% |
| CC[C@H](NC(=O)OCc1ccccc1)C(=O)N[C@H](C(=O)N[C@@H](CC(C)C)C(=O)N(C)N(C#N)CCC(N)=O)C(C)(C)C | rep main protease | fluorescence | 50 µM, pH 7.2 | 100% |
| O=C(O)[C@H]1O[C@@H](Oc2cc3oc(-c4ccc(O)cc4)cc(=O)c3c(O)c2O)[C@H](O)[C@@H](O)[C@@H]1O | rep main protease |  | 10 µM | 18.9% |
| NC(=O)c1ccc(/C=C/C(=O)N2CCC[C@@]3(CCN(C(=O)[C@@H]4CC(=O)NC(=O)N4)C3)C2)cc1 | rep main protease |  | 5 µM | 14.7% |
| O=C(O)[C@H]1O[C@@H](Oc2cc3oc(-c4ccccc4)cc(=O)c3c(O)c2O)[C@H](O)[C@@H](O)[C@@H]1O | rep main protease |  | 10 µM | 68.9% |
| COc1cc(C)cc2c1C(=O)C=CC2=O | rep main protease |  | 1 µM | 75.6% |
| Cc1cc(O)c2c(=O)c3c(O)cc(O)c4c5c(O)cc(O)c6c(=O)c7c(O)cc(C)c8c1c2c(c34)c(c78)c65 | rep main protease |  | 20 µM | 31.5% |
| Cn1c(=O)n(C)c2cc(CNc3ccc4c(c3)OCO4)ccc21 | rep main protease |  | 20 µM | 22.3% |

| SMILES | target | assay | setting | inhibition |
| --- | --- | --- | --- | --- |
| CCOC(=O)c1ccc(OC(=O)CCCCCNC(=N)N)cc1 | rep main protease |  | 10 µM | 3% |
| O=C(O)c1cc(N(Cc2ccccc2O)Cc2cc(O)ccc2O)ccc1O | rep main protease |  | 20 µM | -1.57% |
| O=c1oc2c(O)c(O)cc3c(=O)oc4c(O)c(O)cc1c4c23 | rep main protease | FRET | 10 µM, 10 min | > 50% |
| O=C(CCc1ccccc1)Nc1ccc2c(c1)C(=O)OC2 | rep main protease |  | 20 µM | -0.804% |
| COc1cccc2c1C(=O)C(C(C)=O)=CC2=O | rep main protease |  | 10 µM | 96.1% |
| O=C(NC[C@H](NC(=O)c1cncc2sccc12)c1ccc2ccccc2c1)c1cocn1 | rep main protease |  | 5 µM | 19.1% |
| COc1cc(O)c2c(=O)c(O)c(-c3ccc(O)c(O)c3)oc2c1 | rep main protease |  | 20 µM | 52% |
| CCOC(=O)COc1cc(C)cc2c1C(=O)C=CC2=O | rep main protease |  | 10 µM | 97.5% |
| O=c1n(-c2ccc(F)cc2)nc2n1CCCN2 | rep main protease |  | 20 µM | 10.2% |
| CC1(C)C=Cc2cc(-c3coc4cc(O)cc(O)c4c3=O)ccc2O1 | rep main protease |  | 8 µM | 11.8% |
| Cc1cccc(NC2CS(=O)(=O)CC2O)c1 (centres unmarked) | rep main protease |  | 20 µM | 7.43% |
| C/C=C1\C(OC2OC(CO)C(O)C(O)C2O)OC=C(C(=O)OC)C1CC(=O)OCCc1ccc(O)c(O)c1 (centres unmarked) | rep main protease |  | 20 µM | 93.8% |
| COc1cc(CC(C)NCc2cc(NC(=O)c3ccccn3)cc(C(=O)N(C)C)c2)ccc1O (centres unmarked) | rep main protease |  | 100 µg/mL | 5.47% |
| Cc1cc(NC(=O)c2cc3c(=O)n4cccc(C)c4nc3n2C)ccc1Br | rep main protease |  | 1 mM | 82% |
| O=C1C=CC(=O)c2ccccc21 | rep main protease |  | 10 µM | 97.7% |
| Oc1cc2c(cc1O)[C@H]1c3ccccc3CN[C@@H]1CC2 (racemic) | rep main protease |  | 20 µM | -15.1% |
| CCc1ccc(NC(=O)c2cc3c(=O)n4ccccc4nc3n2C)cc1 | rep main protease |  | 1 mM | 76% |
| Cc1cc(OCc2ccccc2)c2c(c1)C(=O)C=CC2=O | rep main protease |  | 0.1 µM | 28.1% |
| O=C(Nc1ccccc1F)c1cc2c(=O)n3ccccc3nc2n1Cc1ccccc1 | rep main protease |  | 1 mM | 71% |
| Cc1ncc(/C=C\C(=O)N2C[C@@H](NC(=O)c3ccc[nH]c3=O)CC3(CCOCC3)C2)c(=O)[nH]1 | rep main protease |  | 5 µM | 15.5% |
